Results reported in ChEMBL document CHEMBL2390952, “Novel triazolo-pyrrolopyridines as inhibitors of Janus kinase 1” (Bioorg Med Chem Lett, 2013).

Tests used:
[1] = target: Tyrosine-protein kinase JAK2 (Homo sapiens, UniProt O60674); test: Inhibition of JAK2 (unknown origin)
[2] = Half life in human liver microsomes; assay type: ADME, Microsome
In short: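 Half-life measured by incubation with in vitro preparations of human liver microsomes.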

[3] = Lipophilicity, log D of the compound at pH 7.2; assay type: physicochemical; settings: buffer
In short: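 Log D determined experimentally at pH 7.2.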

[4] = target: T1, Tyrosine-protein kinase JAK1 (Homo sapiens, UniProt P23458); test: Inhibition of JAK1 (unknown origin)
[5] = species: Homo sapiens; test: Selectivity ratio of Ki for JAK2 (unknown origin) to Ki for JAK1 (unknown origin)
In short: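 Biochemical JAK enzyme assay giving Ki, reported as the arithmetic mean of at least three separate determinations. Selectivity is taken as JAK2 Ki divided by JAK1 Ki.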

[6] = target: T1, Tyrosine-protein kinase JAK1; test: Inhibition of JAK1-mediated STAT3 phosphorylation in IL6-induced human TF1 cells; assay type: cell-based, TF-1
[7] = Clearance in Sprague-Dawley rat at 1 mg/kg, iv; assay type: ADME, organism-based; set-up: dose 1 mg/kg, route intravenous; settings: in vivo
In short: (§1)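 Rat pharmacokinetics given as mean profiles from three animals. Values normalized to 1 mg/kg iv and 5 mg/kg po. Clearance is plasma clearance after iv dosing.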

[8] = Apparent permeability from apical to basolateral side in MDCK cells; assay type: ADME, cell-based, Canis lupus familiaris; settings: dog
In short: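 MDCK cells grown in transwell culture. Apparent permeability measured in the apical-to-basolateral direction and reported as the arithmetic mean of at least two separate determinations.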

[9] = Cmax in Sprague-Dawley rat at 5 mg/kg, po; assay type: ADME, organism-based; set-up: dose 5 mg/kg, route oral; settings: in vivo; in short: as §1
[10] = test system: TF-1; test: Selectivity ratio of EC50 for JAK2-mediated STAT5 phosphorylation in EPO-induced human TF1 cells to EC50 for JAK1-mediated STAT3 phosphorylation in IL6-induced human TF1 cells; assay type: cell-based
[11] = AUC in Sprague-Dawley rat at 5 mg/kg, po; assay type: ADME, organism-based; set-up: dose 5 mg/kg, route oral; settings: plasma; in short: as §1
[12] = Oral bioavailability in Sprague-Dawley rat at 5 mg/kg; assay type: ADME, organism-based; settings: in vivo; in short: as §1
[13] = Dissociation constant, pKa of the compound; assay type: physicochemical
[14] = species: Homo sapiens; test: Selectivity ratio of Ki for TYK2 (unknown origin) to Ki for JAK1 (unknown origin)
[15] = target: T2, Tyrosine-protein kinase JAK3 (Homo sapiens, UniProt P52333); test: Inhibition of JAK3 (unknown origin)
T2 sequence (P52333 whole entry): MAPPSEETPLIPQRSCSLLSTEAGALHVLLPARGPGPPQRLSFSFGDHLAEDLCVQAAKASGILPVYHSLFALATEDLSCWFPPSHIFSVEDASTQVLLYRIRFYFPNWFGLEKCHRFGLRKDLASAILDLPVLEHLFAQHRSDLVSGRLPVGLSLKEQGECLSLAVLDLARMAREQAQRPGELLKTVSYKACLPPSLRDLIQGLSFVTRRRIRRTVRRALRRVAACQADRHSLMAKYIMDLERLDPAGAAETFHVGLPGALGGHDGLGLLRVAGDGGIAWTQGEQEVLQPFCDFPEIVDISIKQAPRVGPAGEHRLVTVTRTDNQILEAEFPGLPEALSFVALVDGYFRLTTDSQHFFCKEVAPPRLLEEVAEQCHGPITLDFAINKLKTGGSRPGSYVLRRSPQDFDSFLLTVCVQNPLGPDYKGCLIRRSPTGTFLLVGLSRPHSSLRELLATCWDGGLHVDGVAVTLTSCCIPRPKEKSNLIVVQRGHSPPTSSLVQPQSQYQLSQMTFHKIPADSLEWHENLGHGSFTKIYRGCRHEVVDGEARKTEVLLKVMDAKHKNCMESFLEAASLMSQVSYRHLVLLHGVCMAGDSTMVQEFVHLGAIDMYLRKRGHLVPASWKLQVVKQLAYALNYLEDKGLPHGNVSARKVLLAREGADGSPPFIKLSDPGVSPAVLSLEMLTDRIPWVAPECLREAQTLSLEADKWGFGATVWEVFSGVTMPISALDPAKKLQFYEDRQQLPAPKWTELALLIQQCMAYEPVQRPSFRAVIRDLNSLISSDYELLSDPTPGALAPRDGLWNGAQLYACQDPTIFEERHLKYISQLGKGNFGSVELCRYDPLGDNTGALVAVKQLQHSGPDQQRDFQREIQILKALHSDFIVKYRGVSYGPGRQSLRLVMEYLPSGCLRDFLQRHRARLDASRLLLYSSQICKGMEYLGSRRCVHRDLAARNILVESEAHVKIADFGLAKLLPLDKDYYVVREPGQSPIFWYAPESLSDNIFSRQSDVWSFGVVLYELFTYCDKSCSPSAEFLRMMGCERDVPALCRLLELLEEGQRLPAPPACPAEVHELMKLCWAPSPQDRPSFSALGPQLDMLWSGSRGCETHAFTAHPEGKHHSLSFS

[16] = species: Homo sapiens; test: Selectivity ratio of Ki for JAK3 (unknown origin) to Ki for JAK1 (unknown origin)
[17] = target: Non-receptor tyrosine-protein kinase TYK2 (Homo sapiens, UniProt P29597); test: Inhibition of TYK2 (unknown origin)
Non-receptor tyrosine-protein kinase TYK2, sequence (P29597 whole entry): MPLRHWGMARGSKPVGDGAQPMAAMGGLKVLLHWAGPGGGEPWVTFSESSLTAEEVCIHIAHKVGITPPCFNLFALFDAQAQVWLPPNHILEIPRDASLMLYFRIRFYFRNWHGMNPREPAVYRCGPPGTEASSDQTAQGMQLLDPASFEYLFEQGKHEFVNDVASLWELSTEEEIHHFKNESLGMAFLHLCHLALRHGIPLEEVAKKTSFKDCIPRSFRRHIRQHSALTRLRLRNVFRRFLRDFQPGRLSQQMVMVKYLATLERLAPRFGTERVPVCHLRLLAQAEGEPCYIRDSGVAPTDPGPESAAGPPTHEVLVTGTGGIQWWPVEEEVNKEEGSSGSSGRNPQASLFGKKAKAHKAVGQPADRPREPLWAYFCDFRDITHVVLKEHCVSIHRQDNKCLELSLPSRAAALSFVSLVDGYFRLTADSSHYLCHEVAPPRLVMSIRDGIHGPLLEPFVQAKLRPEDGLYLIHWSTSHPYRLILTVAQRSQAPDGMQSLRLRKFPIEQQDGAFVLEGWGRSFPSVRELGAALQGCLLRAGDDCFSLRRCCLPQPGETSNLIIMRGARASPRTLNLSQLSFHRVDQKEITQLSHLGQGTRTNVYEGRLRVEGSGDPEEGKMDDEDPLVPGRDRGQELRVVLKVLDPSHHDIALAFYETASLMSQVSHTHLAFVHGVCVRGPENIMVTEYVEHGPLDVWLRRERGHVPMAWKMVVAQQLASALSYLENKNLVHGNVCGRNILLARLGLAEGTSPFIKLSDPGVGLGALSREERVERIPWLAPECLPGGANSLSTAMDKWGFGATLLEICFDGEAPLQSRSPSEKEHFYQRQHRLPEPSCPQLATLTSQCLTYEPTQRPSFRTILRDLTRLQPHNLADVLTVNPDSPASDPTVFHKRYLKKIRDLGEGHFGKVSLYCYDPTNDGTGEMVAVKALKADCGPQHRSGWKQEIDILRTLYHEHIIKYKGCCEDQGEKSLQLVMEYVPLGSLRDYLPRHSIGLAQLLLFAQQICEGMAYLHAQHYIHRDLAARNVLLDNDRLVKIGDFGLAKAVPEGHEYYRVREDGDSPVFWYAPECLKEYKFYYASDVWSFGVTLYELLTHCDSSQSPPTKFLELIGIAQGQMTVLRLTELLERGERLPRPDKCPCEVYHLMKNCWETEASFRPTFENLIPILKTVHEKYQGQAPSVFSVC

T1 sequence (P23458 whole entry): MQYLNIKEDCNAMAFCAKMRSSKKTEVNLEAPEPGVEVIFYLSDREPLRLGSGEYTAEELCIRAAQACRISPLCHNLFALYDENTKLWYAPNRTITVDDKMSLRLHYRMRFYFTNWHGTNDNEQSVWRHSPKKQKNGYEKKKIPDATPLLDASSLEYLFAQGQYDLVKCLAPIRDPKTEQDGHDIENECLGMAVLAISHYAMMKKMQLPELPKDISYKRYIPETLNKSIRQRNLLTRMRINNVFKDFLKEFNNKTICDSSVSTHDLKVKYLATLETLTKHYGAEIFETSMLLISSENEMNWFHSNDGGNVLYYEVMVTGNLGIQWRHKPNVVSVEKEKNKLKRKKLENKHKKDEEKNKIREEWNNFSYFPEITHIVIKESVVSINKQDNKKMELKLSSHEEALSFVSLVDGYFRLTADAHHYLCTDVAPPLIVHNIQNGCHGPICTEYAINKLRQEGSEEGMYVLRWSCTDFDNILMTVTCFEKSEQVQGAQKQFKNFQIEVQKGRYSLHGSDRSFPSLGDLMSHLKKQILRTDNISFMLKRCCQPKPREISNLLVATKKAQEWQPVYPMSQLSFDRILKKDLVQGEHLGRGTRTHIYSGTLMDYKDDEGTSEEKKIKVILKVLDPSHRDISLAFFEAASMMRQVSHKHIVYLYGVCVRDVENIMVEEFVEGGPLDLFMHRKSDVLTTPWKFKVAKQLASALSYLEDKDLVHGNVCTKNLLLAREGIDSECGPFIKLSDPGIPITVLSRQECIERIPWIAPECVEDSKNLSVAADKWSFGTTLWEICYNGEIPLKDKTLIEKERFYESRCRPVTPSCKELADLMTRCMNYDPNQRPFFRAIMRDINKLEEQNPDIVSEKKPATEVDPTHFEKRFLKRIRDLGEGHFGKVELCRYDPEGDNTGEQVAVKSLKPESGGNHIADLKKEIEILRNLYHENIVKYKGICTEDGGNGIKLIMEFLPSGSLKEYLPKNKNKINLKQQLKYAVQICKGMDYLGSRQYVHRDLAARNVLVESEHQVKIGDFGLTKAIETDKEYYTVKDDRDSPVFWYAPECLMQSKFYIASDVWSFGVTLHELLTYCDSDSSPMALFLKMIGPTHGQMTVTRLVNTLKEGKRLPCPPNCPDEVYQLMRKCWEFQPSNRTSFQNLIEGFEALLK
Tyrosine-protein kinase JAK2, sequence (O60674 whole entry): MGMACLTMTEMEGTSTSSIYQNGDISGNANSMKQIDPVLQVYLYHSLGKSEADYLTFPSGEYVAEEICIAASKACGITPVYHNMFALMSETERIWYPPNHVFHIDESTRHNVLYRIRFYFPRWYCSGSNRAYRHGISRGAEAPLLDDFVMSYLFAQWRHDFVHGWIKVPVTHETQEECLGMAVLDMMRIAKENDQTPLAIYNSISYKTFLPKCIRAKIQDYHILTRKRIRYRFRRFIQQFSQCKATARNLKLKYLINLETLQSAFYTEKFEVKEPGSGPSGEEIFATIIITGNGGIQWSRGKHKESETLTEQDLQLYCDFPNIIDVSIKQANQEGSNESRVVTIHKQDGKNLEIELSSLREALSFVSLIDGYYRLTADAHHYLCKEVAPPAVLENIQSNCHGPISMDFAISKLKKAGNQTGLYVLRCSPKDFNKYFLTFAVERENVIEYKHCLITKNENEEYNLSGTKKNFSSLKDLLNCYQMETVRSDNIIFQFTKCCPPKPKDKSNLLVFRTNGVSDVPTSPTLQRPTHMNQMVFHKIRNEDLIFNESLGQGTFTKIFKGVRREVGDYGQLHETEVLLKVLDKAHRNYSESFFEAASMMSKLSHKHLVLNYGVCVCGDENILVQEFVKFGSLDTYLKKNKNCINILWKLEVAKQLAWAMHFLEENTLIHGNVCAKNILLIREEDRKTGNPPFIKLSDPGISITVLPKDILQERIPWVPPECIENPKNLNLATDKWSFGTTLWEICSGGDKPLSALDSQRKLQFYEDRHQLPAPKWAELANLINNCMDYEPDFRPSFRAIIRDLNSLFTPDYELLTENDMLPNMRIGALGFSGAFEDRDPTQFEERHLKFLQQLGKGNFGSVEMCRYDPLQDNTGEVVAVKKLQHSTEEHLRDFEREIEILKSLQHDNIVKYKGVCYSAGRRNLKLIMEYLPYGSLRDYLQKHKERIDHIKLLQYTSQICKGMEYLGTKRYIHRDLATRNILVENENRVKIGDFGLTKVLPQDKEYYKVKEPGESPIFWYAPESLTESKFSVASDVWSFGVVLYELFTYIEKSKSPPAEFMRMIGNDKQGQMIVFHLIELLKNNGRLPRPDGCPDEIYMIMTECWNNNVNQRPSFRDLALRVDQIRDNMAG

CC1(n2nnc3cnc4[nH]ccc4c32)CCN(CCC#N)CC1
Ki [1]: 487 nM
half-life [2]: 4.8 h
logD [3]: 1.92
Ki [4]: 156 nM
Ratio Ki [5]: 3.1

N[C@H]1CC[C@H](n2nnc3cnc4[nH]ccc4c32)CC1
half-life [2]: 1.1 h
logD [3]: -0.24

CS(=O)(=O)N1CCC(n2nnc3cnc4[nH]ccc4c32)CC1
EC50 [6]: 249 nM
Ki [1]: 12 nM
clearance [7]: 16 mL/min/kg
half-life [2]: 1.7 h
logD [3]: 1.05
Papp A→B [8]: 13 ×10⁻⁶ cm/s
Cmax [9]: 4600 nM
Ratio EC50 [10]: 4.8
Ki [4]: 6.2 nM
AUC [11]: 18 µM·h
bioavailability [12]: > 100%
Ratio Ki [5]: 1.9

CC(C)CC(=O)N[C@H]1CC[C@H](n2nnc3cnc4[nH]ccc4c32)CC1
EC50 [6]: 350 nM
Ki [1]: 17 nM
half-life [2]: 3.7 h
logD [3]: 2.7
Ratio EC50 [10]: 5
Ki [4]: 4.7 nM
Ratio Ki [5]: 3.6

c1ccc(CN2CCC(n3nnc4cnc5[nH]ccc5c43)CC2)cc1
EC50 [6]: 121 nM
Ki [1]: 15 nM
half-life [2]: 0.5 h
Ratio EC50 [10]: 3.4
Ki [4]: 8.5 nM
Ratio Ki [5]: 2

c1cc2c(ncc3nnn(CC4CCNCC4)c32)[nH]1
Ki [1]: 1230 nM
half-life [2]: 1.3 h
Ki [4]: 745 nM
Ratio Ki [5]: 1.7

F[C@H]1CNCC[C@H]1n1nnc2cnc3[nH]ccc3c21 (racemic)
Ki [1]: 446 nM
logD [3]: 0.27
Ki [4]: 198 nM
Ratio Ki [5]: 2.3

c1ccc(CN2CCC[C@@H](n3nnc4cnc5[nH]ccc5c43)C2)cc1
half-life [2]: 0.2 h
Ki [4]: 25 nM
Ratio Ki [5]: 1.6

c1cncc(CN2CCC(n3nnc4cnc5[nH]ccc5c43)CC2)c1
EC50 [6]: 414 nM
Ki [1]: 28 nM
half-life [2]: 0.7 h
logD [3]: 2.03
Ratio EC50 [10]: 2.7
Ki [4]: 16 nM
Ratio Ki [5]: 1.7

N#CCCN1CCC(n2nnc3cnc4[nH]ccc4c32)CC1
EC50 [6]: 138 nM
Ki [1]: 3.7 nM
clearance [7]: 44 mL/min/kg
half-life [2]: 1.9 h
logD [3]: 1.12
Papp A→B [8]: 17 ×10⁻⁶ cm/s
Cmax [9]: 4900 nM
Ratio EC50 [10]: 4.6
Ki [4]: 2.1 nM
AUC [11]: 1.8 µM·h
bioavailability [12]: 28%
Ratio Ki [5]: 1.8

CC(C)(C)OC(=O)N[C@H]1CC[C@H](n2nnc3cnc4[nH]ccc4c32)CC1
Ki [1]: 401 nM
half-life [2]: 1 h
logD [3]: 3.58
Ki [4]: 120 nM
Ratio Ki [5]: 3.3

N#CCC(=O)N1CCC[C@@H](n2nnc3cnc4[nH]ccc4c32)C1
pKa [13]: 1.96
Ratio Ki [14]: > 10
EC50 [6]: 114 nM
Ki [1]: 3.8 nM
clearance [7]: 110 mL/min/kg
logD [3]: 0.6
Papp A→B [8]: 3.7 ×10⁻⁶ cm/s
Cmax [9]: 400 nM
Ratio EC50 [10]: 6.8
Ki [15]: 24 nM
Ratio Ki [16]: > 10
AUC [11]: 1 µM·h
bioavailability [12]: 41%
Ki [17]: 20 nM

F[C@@H]1CNCC[C@H]1n1nnc2cnc3[nH]ccc3c21 (racemic)
Ki [1]: 57 nM
half-life [2]: 15 h
logD [3]: 0.77
Ki [4]: 21 nM
Ratio Ki [5]: 2.7

COC(=O)N[C@@H]1CC[C@@H](n2nnc3cnc4[nH]ccc4c32)C1 (racemic)
EC50 [6]: 395 nM
Ki [1]: 33 nM
half-life [2]: 4.3 h
logD [3]: 1.98
Ratio EC50 [10]: 6.8
Ki [4]: 12 nM
Ratio Ki [5]: 2.8

c1cc2c(ncc3nnn(C4CCNCC4)c32)[nH]1
Ki [1]: 669 nM
logD [3]: -0.35
Ki [4]: 210 nM
Ratio Ki [5]: 3.2

N#CCC(=O)N1CCC[C@@H](n2cnc3cnc4[nH]ccc4c32)C1
pKa [13]: 4.34
Papp A→B [8]: 0.3 ×10⁻⁶ cm/s

CC(C)(C)OC(=O)N[C@@H]1CC[C@@H](n2nnc3cnc4[nH]ccc4c32)C1
EC50 [6]: 127 nM
Ki [1]: 10 nM
half-life [2]: 0.9 h
logD [3]: 3.53
Ratio EC50 [10]: 4.3
Ki [4]: 2.4 nM
Ratio Ki [5]: 4.2

CC1(n2nnc3cnc4[nH]ccc4c32)CCN(S(C)(=O)=O)CC1
Ratio Ki [14]: > 10
EC50 [6]: 220 nM
Ki [1]: 53 nM
clearance [7]: 211 mL/min/kg
half-life [2]: 32 h
logD [3]: 1.5
Papp A→B [8]: 14 ×10⁻⁶ cm/s
Cmax [9]: 700 nM
Ratio EC50 [10]: 15
Ki [15]: 369 nM
Ratio Ki [16]: > 10
Ki [4]: 7.9 nM
AUC [11]: 1 µM·h
bioavailability [12]: 82%
Ratio Ki [5]: 6.7
Ki [17]: 234 nM

CN1CCC[C@H]1C(=O)N1CCC(n2nnc3cnc4[nH]ccc4c32)CC1
Ki [1]: 721 nM
half-life [2]: 1.1 h
Ki [4]: 121 nM
Ratio Ki [5]: 5.9

N#CCCO[C@H]1CC[C@H](n2nnc3cnc4[nH]ccc4c32)CC1
half-life [2]: 5.8 h
logD [3]: 1.36
Ki [4]: > 3760 nM

COC(=O)N[C@H]1CC[C@H](n2nnc3cnc4[nH]ccc4c32)CC1
EC50 [6]: 433 nM
Ki [1]: 27 nM
half-life [2]: 4.8 h
logD [3]: 2.08
Ratio EC50 [10]: 4
Ki [4]: 12 nM
Ratio Ki [5]: 2.3

O[C@H]1CC[C@H](n2nnc3cnc4[nH]ccc4c32)CC1
half-life [2]: 1.2 h
logD [3]: 1.76
